Reference: ChEMBL document CHEMBL1121966, “(2R*,3S*)-1-[125I]Iodo-2,3-bis(4-hydroxyphenyl)pentane ([125I]iodonorhexestrol) and (2R*,3S*)-1-[77Br]Bromo-2,3-bis(4-hydroxyphenyl)pentane ([77Br]bromonorhexestrol), two gamma-emitting estrogens that show receptor-mediated uptake by target tissues in vivo” (1982)

Legend:
[1] = Esophagus/blood distribution ratio was determined in immature female rats at 1 hr; format: functional
In short: (§1)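 Immature (25-day, ca. 50 g) Sprague-Dawley female rats received an iv injection (jugular or tail vein) of HPLC-purified tracer in ethanol plus 0.9% NaCl/rat serum 1:1. Doses were 2 μCi [125I]iodo tracer (≤15 pmol), or 2 μCi [77Br]bromo tracer (≤1.25 pmol) with 2 μCi 16α-[125I]iodoestradiol. Animals were killed at 1 h; blood and tissues were weighed and γ-counted. Blocking: coinjected unlabeled estradiol, 9 μg (iodo) or 18 μg (bromo). Mean ± SD.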

[2] = Spleen/blood distribution ratio was determined immature female rats at 3h; format: functional
In short: (§2)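 Immature (25 day) female Sprague-Dawley rats (ca. 50 g) were dosed iv (jugular or tail vein) in ethanol plus 0.9% NaCl/rat serum (1:1). Doses were 2 μCi of [125I]iodonorhexestrol (≤15 pmol/dose), or 2 μCi each of [77Br]bromonorhexestrol (≤1.25 pmol/dose) and 16α-[125I]iodoestradiol (2 pmol/dose). Rats were killed at 1, 3 or 6 h; blood and tissues were weighed and γ-counted. Thyroid weight assumed 0.005 g/100 g body weight. Mean ± SD.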

[3] = Thyroid/blood distribution ratio was determined in immature female rats at 1 hr; format: functional; in short: as §2
[4] = Kidney/blood distribution ratio was determined in immature female rats at 3h; format: functional
In short: (§3)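 Dual-label study in immature 25-day female Sprague-Dawley rats (ca. 50 g). Each received 2 μCi [77Br]bromo tracer (≤1.25 pmol/dose) and 2 μCi 16α-[125I]iodoestradiol (2 pmol/dose) by tail or jugular vein, in ethanol diluted with saline/rat serum 1:1. Rats were killed at 3 or 6 h; blood and 11 tissues were weighed and counted. Five rats per time point; mean ± SD.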

Rattus norvegicus [5] = species: Rattus norvegicus; experiment: Percent injected dose per gram thyroid at 6 hr; format: functional, Thyroid gland; in short: as §2
[6] = Muscle/blood distribution ratio was determined in immature female rats at 1 hr; format: functional; in short: as §1
Rattus norvegicus [7] = species: Rattus norvegicus; experiment: Percent injected dose per gram lung at 3h; format: functional; in short: as §2
Rattus norvegicus [8] = species: Rattus norvegicus; experiment: Percent injected dose per gram blood at 1 hr with unlabeled estradiol; format: functional; in short: as §1
[9] = Uterus/blood distribution of compound was measured in immature female rats at 1 hr with unlabeled estradiol; format: functional
In short: (§4)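 Same iv biodistribution in immature female rats, killed at 1 h, with unlabeled estradiol coinjected to block receptor uptake: 9 μg with [125I]iodonorhexestrol (3 rats), 18 μg with the [77Br]bromonorhexestrol/16α-[125I]iodoestradiol pair (5 rats). Tissue and blood radioactivity were counted as % injected dose/g and tissue-to-blood ratio.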

[10] = Kidney/blood distribution ratio was determined in immature female rats at 6 hr; format: functional; in short: as §3
[11] = Uterus/blood distribution ratio was measured in immature female rats at 1 hr; format: functional; in short: as §2
[12] = Ovary/blood distribution ratio was determined in immature female rats at 6 hr; format: functional; in short: as §3
[13] = Uterus/blood distribution ratio was measured in immature female rats at 6 hr; format: functional; in short: as §2
[14] = Esophagus/blood distribution ratio was determined in immature female rats at 1 hr with unlabeled estradiol; format: functional; in short: as §1
[15] = Liver/blood distribution ratio was determined in immature female rats at 1 hr; format: functional; in short: as §1
[16] = Esophagus/blood distribution ratio was determined in immature female rats at 3h; format: functional; in short: as §3
Rattus norvegicus [17] = species: Rattus norvegicus; experiment: Percent injected dose per gram kidney at 1 hr with unlabeled estradiol; format: functional; in short: as §1
Rattus norvegicus [18] = species: Rattus norvegicus; experiment: Percent injected dose per gram blood at 1 hr; format: functional; in short: as §1
[19] = Spleen/blood distribution ratio was determined in immature female rats at 1 hr with unlabeled estradiol; format: functional
Rattus norvegicus [20] = species: Rattus norvegicus; experiment: Percent injected dose per gram blood at 6 hr; format: functional; in short: as §3
[21] = Uterus/blood distribution ratio was measured in immature female rats at 3h; format: functional; in short: as §2
Rattus norvegicus [22] = species: Rattus norvegicus; experiment: Percent injected dose per gram Muscle at 6 hr; format: functional; in short: as §3
Rattus norvegicus [23] = species: Rattus norvegicus; experiment: Percent injected dose per gram Ovaries at 6 hr; format: functional; in short: as §3
Rattus norvegicus [24] = species: Rattus norvegicus; experiment: Percent injected dose per gram thyroid at 1 hr with unlabeled estradiol; format: functional, Thyroid gland; in short: as §4
Rattus norvegicus [25] = species: Rattus norvegicus; experiment: Percent injected dose per gram Uterus at 1 hr with unlabeled estradiol.; format: functional; in short: as §1
Rattus norvegicus [26] = species: Rattus norvegicus; experiment: Percent injected dose per gram Muscle at 1 hr with unlabeled estradiol; format: functional; in short: as §1
Rattus norvegicus [27] = species: Rattus norvegicus; experiment: Percent injected dose per gram Ovaries at 1 hr; format: functional; in short: as §1
[28] = Lung/blood distribution ratio was determined in immature female rats at 3h; format: functional; in short: as §3
[29] = Lung/blood distribution ratio was determined in immature female rats at 1 hr; format: functional; in short: as §1
[30] = Tissue/blood distribution ratio was measured in immature female rats at 6 hr; format: functional; in short: as §2
[31] = Liver/blood distribution ratio was determined in immature female rats at 3h; format: functional; in short: as §3
Rattus norvegicus [32] = species: Rattus norvegicus; experiment: Percent injected dose per gram lung at 6 hr; format: functional; in short: as §2
Rattus norvegicus [33] = species: Rattus norvegicus; experiment: Percent injected dose per gram thyroid at 1 hr; format: functional, Thyroid gland; in short: as §2
Rattus norvegicus [34] = species: Rattus norvegicus; experiment: Percent injected dose per gram liver at 1 hr with unlabeled estradiol; format: functional; in short: as §4
Rattus norvegicus [35] = species: Rattus norvegicus; experiment: Percent injected dose per gram esophagus at 1 hr; format: functional; in short: as §1
Rattus norvegicus [36] = species: Rattus norvegicus; experiment: Percent injected dose per gram Uterus at 1 hr; format: functional; in short: as §1
[37] = Thyroid/blood distribution ratio was determined in immature female rats at 3h; format: functional; in short: as §2
Rattus norvegicus [38] = species: Rattus norvegicus; experiment: Percent injected dose per gram Muscle at 1 hr; format: functional; in short: as §1
Rattus norvegicus [39] = species: Rattus norvegicus; experiment: Percent injected dose per gram esophagus at 3h; format: functional; in short: as §3
Rattus norvegicus [40] = species: Rattus norvegicus; experiment: Percent injected dose per gram Ovaries at 3h; format: functional; in short: as §3
Rattus norvegicus [41] = species: Rattus norvegicus; experiment: Percent injected dose per gram spleen at 1 hr; format: functional; in short: as §2
Rattus norvegicus [42] = species: Rattus norvegicus; experiment: Percent injected dose per gram Uterus at 6 hr; format: functional; in short: as §3
[43] = Spleen/blood distribution ratio was determined immature female rats at 1 hr; format: functional; in short: as §2
[44] = Kidney/blood distribution ratio was determined in immature female rats at 1 hr; format: functional; in short: as §1
[45] = Thyroid/blood distribution ratio was determined in immature female rats at 6 hr; format: functional; in short: as §2
Rattus norvegicus [46] = species: Rattus norvegicus; experiment: Percent injected dose per gram esophagus at 1 hr with unlabeled estradiol; format: functional; in short: as §1
[47] = Muscle/blood distribution ratio was determined in immature female rats at 3h; format: functional; in short: as §3
[48] = Muscle/blood distribution ratio was determined immature female rats at 1 hr with unlabeled estradiol; format: functional; in short: as §1
Rattus norvegicus [49] = species: Rattus norvegicus; experiment: Percent injected dose per gram liver at 3h; format: functional; in short: as §2
[50] = Tissue/blood distribution ratio was measured in immature female rats at 3h; format: functional; in short: as §2
[51] = Muscle/blood distribution ratio was determined in immature female rats at 6 hr; format: functional; in short: as §3
[52] = Tissue/blood distribution ratio was measured in immature female rats at 1h, unlabeled estradiol (18 microg) coinjected; format: functional
In short: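 Immature female rats given iv [77Br]bromonorhexestrol with 16α-[125I]iodoestradiol (2 μCi each) plus 18 μg unlabeled estradiol coinjected; killed at 1 h. Tissue and blood were weighed and counted, and tissue-to-blood radioactivity ratios were computed; 5 animals, mean ± SD.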

[53] = Kidney/blood distribution ratio was determined in immature female rats at 1 hr with unlabeled estradiol; format: functional; in short: as §1
Rattus norvegicus [54] = species: Rattus norvegicus; experiment: Percent injected dose per gram kidney at 1 hr; format: functional; in short: as §1
Rattus norvegicus [55] = species: Rattus norvegicus; experiment: Percent injected dose per gram lung at 1 hr; format: functional; in short: as §2
Rattus norvegicus [56] = species: Rattus norvegicus; experiment: Percent injected dose per gram kidney at 3h; format: functional; in short: as §3
Rattus norvegicus [57] = species: Rattus norvegicus; experiment: Percent injected dose per gram Muscle at 3h; format: functional; in short: as §3
Rattus norvegicus [58] = species: Rattus norvegicus; experiment: Percent injected dose per gram Ovaries at 1 hr with unlabeled estradiol; format: functional; in short: as §1
[59] = Esophagus/blood distribution ratio was determined in immature female rats at 6 hr; format: functional; in short: as §3
[60] = Ovary/blood distribution ratio was determined in immature female rats at 1 hr; format: functional; in short: as §1

CC[C@H](c1ccc(O)cc1)[C@@H](CBr)c1ccc(O)cc1
Ratio [1]: 0.54
Ratio [2]: 0.48
Ratio [3]: 0.32
Ratio [4]: 0.76
Injected dose (Rattus norvegicus [5]): 0.18%
Ratio [6]: 0.48
Injected dose (Rattus norvegicus [7]): 0.95%
Injected dose (Rattus norvegicus [8]): 0.98%
Ratio [9]: 0.98
Ratio [10]: 0.89
Ratio [11]: 4.49
Ratio [12]: 1.41
Ratio [13]: 2.51
Ratio [14]: 0.59
Ratio [15]: 1.69
Ratio [16]: 0.49
Injected dose (Rattus norvegicus [17]): 0.7%
Injected dose (Rattus norvegicus [18]): 0.75%
Ratio [19]: 0.51
Injected dose (Rattus norvegicus [20]): 1.36%
Ratio [21]: 2.86
Injected dose (Rattus norvegicus [22]): 0.35%
Injected dose (Rattus norvegicus [23]): 1.93%
Injected dose (Rattus norvegicus [24]): 0.25%
Injected dose (Rattus norvegicus [25]): 0.95%
Injected dose (Rattus norvegicus [26]): 0.3%
Injected dose (Rattus norvegicus [27]): 1.38%
Ratio [28]: 0.68
Ratio [29]: 0.6
Ratio [30]: 1
Ratio [31]: 0.84
Injected dose (Rattus norvegicus [32]): 1.02%
Injected dose (Rattus norvegicus [33]): 0.26%
Injected dose (Rattus norvegicus [34]): 1.46%
Injected dose (Rattus norvegicus [35]): 0.38%
Injected dose (Rattus norvegicus [36]): 3.16%
Ratio [37]: 0.08
Injected dose (Rattus norvegicus [38]): 0.29%
Injected dose (Rattus norvegicus [39]): 0.61%
Injected dose (Rattus norvegicus [40]): 1.28%
Injected dose (Rattus norvegicus [41]): 0.38%
Injected dose (Rattus norvegicus [42]): 3.19%
Ratio [43]: 0.52
Ratio [44]: 1.29
Ratio [45]: 0.13
Injected dose (Rattus norvegicus [46]): 0.56%
Ratio [47]: 0.29
Ratio [48]: 0.31
Injected dose (Rattus norvegicus [49]): 1.05%
Ratio [50]: 1
Ratio [51]: 0.26
Ratio [52]: 1
Ratio [53]: 0.84
Injected dose (Rattus norvegicus [54]): 0.94%
Injected dose (Rattus norvegicus [55]): 0.42%
Injected dose (Rattus norvegicus [56]): 0.84%
Injected dose (Rattus norvegicus [57]): 0.37%
Injected dose (Rattus norvegicus [58]): 0.72%
Ratio [59]: 0.5
Ratio [60]: 1.98
